Assay outcomes (PubChem)
CSC inhib – cancer stem cell inhibition. 300,000 tested, 1.1% active. cancer stem cell-like cells viability, luminescence. AID 2717. inhibition, % at 7.5 µM; in the data active = inhibition above about 75%; tested in HMLE shEcad cells
Beta cell apopt – blocks beta cell apoptosis. INS-1E cytokine-induced death, ATP luminescence, 48 h; percent of positive-control rescue, neutral wells zero. protection from apoptosis, % (test concentration not listed). 300,000 tested, 0.8% active. AID 435005;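 active = Every replicate reaches about 75%, or at least half do and their mean reaches it too, limit read from the data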;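 note: 0% = cytokine-treated negative control wells and 100% = positive control rescue; higher means more ATP so stronger rescue from cytokine killing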
T cruzi repl – T. cruzi replication inhibition | T. cruzi beta-gal in NIH3T3, luminescence, 90 h | inhibition, % (concentration not given with the values) | 300,000 tested, 1.4% active | AID 1885;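 active = mean inhibition across valid replicates above about 55%, limit read from the data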;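 note: signal also drops with host cell toxicity which is not excluded here; 0% = plate median of DMSO wells and 100% = zero luminescence signal; higher percent means less beta-gal luminescence so fewer parasites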
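System – NIH/3T3 host cells with β-galactosidase reporter T. cruzi · Doses – single 50 nL compound addition per well in DMSO · Reagent – 5000 T. cruzi trypomastigotes/well · Medium – Low-serum DMEM with 2% FBS · Timing – ≥90 h infection period, 3 h prior cell attachment · Evaluation – parasite load inhibition, % · Technique – GalScreen luminescence, 60 min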
Lmaj promast – reduces viability of Leishmania major promastigotes; resazurin fluorescence viability; inhibition, % at 10 µM; 200,000 tested, 9% active; AID 1063; in the data active = inhibition above about 50%;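 note: promastigotes grown with compound for 44 hours at 28 °C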
Mdm2-MdmX inh – disrupts the human Mdm2-MdmX interaction. O15151+Q00987. SaOS-2 split-luciferase Mdm2/MdmX complementation, luminescence. inhibition, % at 8 µM. 330,000 tested, 3% active;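 active = inhibition of at least 50% at 8 µM in the primary screen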
Target sequence (O15151 whole entry, looked up): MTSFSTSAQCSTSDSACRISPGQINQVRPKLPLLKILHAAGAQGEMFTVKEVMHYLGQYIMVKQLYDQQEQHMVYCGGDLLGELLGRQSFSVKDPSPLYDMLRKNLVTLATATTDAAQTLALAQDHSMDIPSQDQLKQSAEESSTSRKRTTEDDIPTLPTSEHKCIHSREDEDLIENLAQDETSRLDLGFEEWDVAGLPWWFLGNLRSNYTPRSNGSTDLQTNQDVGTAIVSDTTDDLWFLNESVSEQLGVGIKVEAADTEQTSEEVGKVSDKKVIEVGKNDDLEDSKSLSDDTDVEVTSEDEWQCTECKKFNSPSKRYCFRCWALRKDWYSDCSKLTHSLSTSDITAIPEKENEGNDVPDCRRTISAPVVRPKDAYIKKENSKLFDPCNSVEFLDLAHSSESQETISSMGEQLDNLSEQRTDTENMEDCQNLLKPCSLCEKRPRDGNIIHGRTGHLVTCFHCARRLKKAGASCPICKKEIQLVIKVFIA
Target sequence (Q00987 whole entry, looked up): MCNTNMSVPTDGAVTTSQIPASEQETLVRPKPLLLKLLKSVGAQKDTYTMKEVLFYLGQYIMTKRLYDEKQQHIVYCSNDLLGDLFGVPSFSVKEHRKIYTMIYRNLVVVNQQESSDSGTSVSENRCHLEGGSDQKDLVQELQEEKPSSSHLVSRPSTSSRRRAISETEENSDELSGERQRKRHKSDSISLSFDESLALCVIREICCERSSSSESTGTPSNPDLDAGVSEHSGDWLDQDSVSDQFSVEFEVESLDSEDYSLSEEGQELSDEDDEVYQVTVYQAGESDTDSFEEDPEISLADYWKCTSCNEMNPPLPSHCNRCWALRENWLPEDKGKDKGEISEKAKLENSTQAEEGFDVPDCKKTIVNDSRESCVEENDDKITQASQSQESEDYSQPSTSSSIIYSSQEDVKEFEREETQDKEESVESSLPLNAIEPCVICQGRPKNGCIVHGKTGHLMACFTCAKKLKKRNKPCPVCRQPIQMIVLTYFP
SKKanGAS inh – SKKanGAS growth inhibition | 300,000 tested, 1.3% active | inhibition, % at 7.5 µM | AID 1662 | S. pyogenes SKKanGAS, kanamycin growth, BacTiter-Glo, 6 h;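 active = mean replicate score, as percent of positive control median, at least 50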;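 note: strain carries kanamycin resistance gene driven by streptokinase promoter and grows in 40 µg/ml kanamycin; loss of luminescence reflects streptokinase promoter inhibition or plain growth inhibition; 0% = median of DMSO wells and 100% = positive control at its reference dose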
* = called active by the depositor; u = inconclusive; x = no result given. This is a sample that favours compounds with a hit; in the whole collection about 9.4% have one here.

SMILES	CSC inhib	Beta cell apopt	T cruzi repl	Lmaj promast	Mdm2-MdmX inh	SKKanGAS inh
COc1cccc(CC2(CO)CCN(CC3=CC[C@H]4C[C@@H]3C4(C)C)CC2)c1	16.8	6.5	x	88.4*	35.8	8.2
COC(=O)c1ccc(CSc2nnc(-c3c[nH]c4ccccc34)n2-c2ccccc2)cc1	-0.2	-6.1	28.6	41.8	-1.4	17.0
CC(C)(C)c1cc(CCC(=O)Nc2ccncc2)cc(C(C)(C)C)c1O	0.0	-3.0	22.0	x	1.5	2.0
O=[N+]([O-])c1nn(-c2ccccc2)[n+]([O-])c1N1CCN(c2ccccc2)CC1	-25.8	-1.6	84.7*	-2.0	-19.7	0.8
COc1cc(C(=O)O/N=C(\N)c2ccncc2)cc(OC)c1OC	29.7	-5.5	-27.6	82.1*	40.0	-0.7
Cc1ccccc1NS(=O)(=O)c1cc(C(=O)NCCC2=CCCCC2)ccc1C	-6.1	7.0	15.8	30.6	6.6	29.1
Cc1ccc(C(OC(=O)c2ccco2)C(=O)NCc2cccs2)cc1 (stereo unspecified)	-11.9	-10.9	-1.8	55.9*	-11.5	2.0
Cc1[nH]n(-c2ccccc2)c(=O)c1/C=N/N(c1ccccc1)c1ccccc1	42.7	9.1	0.1	-5.9	-6.1	77.6*
CCc1ccc(N=Nc2ccc(O)c3[nH]cnc23)cc1	82.5*	3.9	x	x	18.8	x
CC(=O)c1c(C)[nH]c(C(=O)COc2cc(C)ccc2C(C)C)c1C	17.0	102.8*	31.9	12.7	33.6	7.8
Nc1ccc(C#Cc2ccc3c(=O)c4ccccc4oc3c2)cc1	52.4	-6.1	-15.5	x	-18.8	13.3
COc1ccc(C2CC(c3ccccc3)=NN2C(=O)COC(=O)c2ccc(S(C)(=O)=O)cc2)cc1 (stereo unspecified)	-0.3	-6.1	16.1	x	20.1	-2.7
CC(C)(C)NCCCCOc1ccc(F)cc1	-6.5	x	-20.3	99.5*	-6.4	-1.2
COc1ccc(CN2CCN(CCSc3ccc(C)cc3)CC2)c(OC)c1OC	36.2	123.0*	48.2	x	11.9	-1.2
CCCn1nc([N+](=O)[O-])c(C(C#N)c2nc3ccccc3o2)c(Cl)c1=O (stereo unspecified)	79.2*	-0.2	-15.5	-6.1	-16.6	10.0
COc1ccc(/C=C\c2nc(=O)c3ccccc3o2)cc1	x	x	-39.2	84.2*	-42.1	-7.0
CCOC(=O)C1CCN(c2ncnc3c2c(-c2ccccc2)cn3-c2ccccc2)CC1	u	16.6	59.1*	18.2	11.9	14.6
COc1cc(C2SCC(=O)N2c2nnc(C34CC5CC(CC(C5)C3)C4)s2)cc(OC)c1OC (stereo unspecified)	53.7	1.8	42.9	1.1	13.3	3.1
CCCOc1ccc(/C=C/C(=O)Nc2ccc([N+](=O)[O-])cc2)cc1	25.2	34.7	37.0	15.9	-17.4	27.2
COc1ccc(-c2csc(NNC3=NCCCCC3)n2)cc1	3.0	-7.6	50.6	2.3	-7.4	-17.2
Cc1cccc(C)c1OCC(=O)Nc1ccccc1N1CCCCC1	39.1	-8.0	27.4	x	17.5	85.7*
CCOc1ccccc1C(=O)NCC(=O)N(C)Cc1cccnc1	-10.4	-8.0	-6.6	x	8.2	-8.7
Nc1ccccc1C#Cc1ccc([N+](=O)[O-])cc1	26.0	-0.2	5.5	x	-36.6	-1.8
CC(=O)Nc1ccc(NC(=O)CSc2nc3ccccc3c(=O)n2CCCN2CCOCC2)cc1	-8.9	-2.2	x	x	5.3	x
Cc1sc2ncnc(N3CCN(Cc4ccccc4)CC3)c2c1-c1ccc(F)cc1	-15.0	x	29.5	x	30.8	23.6
SMILES	CSC inhib	Beta cell apopt	T cruzi repl	Lmaj promast	Mdm2-MdmX inh	SKKanGAS inh
CCCc1cc(NCc2ccccn2)n2nc(C)c(-c3ccccc3)c2n1	52.6	49.3	54.6*	x	36.9	94.0*
CCOc1ccc(S(=O)(=O)N(C)c2ccc(OCC(=O)Nc3ccccc3F)cc2)cc1	x	x	x	x	13.5	x
CCOC(=O)c1cc(-c2ccc(OC(F)F)cc2)nc2c1c(=O)[nH]c(=O)n2C	18.0	2.0	-7.6	41.0	6.9	99.7*
O=c1cc(-c2ccccc2)c2ccc(O)cc2o1	5.8	x	18.3	x	17.4	-9.7
CCOC(=O)C1(Cc2cccc(OC)c2)CCN(Cc2cccc3c2OCO3)CC1	-6.3	-2.1	46.9	53.9*	27.6	-5.4
Cc1nc(-c2ccccn2)nc(SCC(=O)c2ccccc2)c1Cl	-10.2	21.9	8.7	x	9.3	92.9*
COc1ccc(NC(=O)N(Cc2cccnc2)Cc2ccccc2Cl)c(OC)c1	x	x	34.5	46.4	2.5	-4.2
Cc1ccccc1OCCN1C(=O)C(=O)c2cccc(C)c21	x	x	8.9	-0.9	26.2	0.7
COc1ccc(CNC(=O)C2CSC(=O)C2)cc1 (stereo unspecified)	-9.4	-16.1	56.4*	-3.9	-23.7	0.6
COc1ccc(N2C(=S)NC(C)(C)CC2(C)c2ccc(OC(C)=O)cc2OC(C)=O)cc1 (stereo unspecified)	x	-0.9	-22.1	2.1	13.0	6.6
Cc1cccc2c1cnn2C(=O)CCC(=O)NCC(C)c1ccccc1 (stereo unspecified)	-1.9	1.2	-11.1	x	12.9	4.5
CCOC(=O)c1c(NC(=O)/C=C/c2ccc3c(c2)OCO3)sc(C)c1CC	122.5*	2.2	-15.5	-7.8	-7.1	-1.9
O=c1c2ccc([N+](=O)[O-])cc2ncn1CCOc1cccc(Br)c1	-11.5	0.2	66.5*	27.8	12.7	1.6
O=C(Nc1nc2c(s1)CN(Cc1ccccc1)CC2)c1cccc(S(=O)(=O)N2CCc3ccccc32)c1	40.7	1.6	30.1	61.8*	-8.0	12.4
O=C(CN1C(=O)S/C(=C\c2ccc(-c3cc(C(=O)O)ccc3Cl)o2)C1=O)Nc1ccc2c(c1)OCO2	-14.0	-0.5	x	x	-8.3	x
O=C(O)CC(NC(=O)c1cccc([N+](=O)[O-])c1)c1ccc2c(c1)OCO2 (stereo unspecified)	-9.0	x	-11.8	-3.1	9.2	6.4
Cc1cc(O)c(-c2cc(O)c(C)cc2O)cc1O	43.8	x	55.4*	x	-7.5	5.9
O/N=C/c1cc(Br)ccc1OCc1ccccc1F	44.0	-1.6	4.8	99.6*	-55.9	26.1
CCN1CCN(C(=O)/C(=C/c2ccco2)NC(=O)c2ccccc2)CC1	-8.9	-14.4	-7.3	x	17.0	-4.4
CCOc1cc(N2CCOCC2)c(OCC)cc1NCC(=O)N1CCN(Cc2ccccc2)CC1	3.2	-3.8	34.7	x	10.0	9.0
COc1ccccc1NC(=O)CN1CCN(CC(=O)Nc2ccc3c(c2)OCCO3)CC1	1.8	1.6	x	55.4*	13.5	x
Cc1ccc(-c2nn(-c3ccc(F)cc3)cc2C(=O)N2CCN(C3CCS(=O)(=O)C3)CC2)cc1 (stereo unspecified)	-10.3	-8.3	x	x	-19.4	x
CCOc1ccccc1NC(=O)CCS(=O)(=O)c1ccc(Br)cc1	-9.2	-2.5	9.6	x	17.8	-3.8
Cc1nn(C)c(C)c1NC(=O)CSc1nc(C2CC2)nc2c1cnn2-c1ccccc1	-7.6	4.8	-6.9	0.7	42.6	-5.4
